ChEMBL document CHEMBL4387708, “Enhancement of Benzothiazoles as Pteridine Reductase-1 Inhibitors for the Treatment of Trypanosomatidic Infections” (J Med Chem, 2019)
Activity calls are given as the source filed them. The calls are words filed in the database; no cut-off is given here.

Experiments:
Trypanosoma cruzi = test: Growth inhibition of trypomastigote form of Trypanosoma cruzi Y infected in human U2OS cells at 50 uM measured after 72 hrs by DRAQ5 DNA dye based confocal microscopic analysis relative to control; assay type: organism-based; conditions: for growth inhibition (GI): trypanosoma cruzi, 50 µM; for inhibition at 50 µM: Trypanosoma cruzi, Y, U2OS, read-out: GI
Leishmania infantum = test: Growth inhibition of luciferase expressing Leishmania infantum axenic amastigotes infected in human THP1 cells at 10 uM measured after 72 hrs by steady-glo luminescence assay relative to control; assay type: organism-based; conditions: leishmania infantum, 72 h, 10 µM
Pteridine reductase 1 = biological target: T1, Pteridine reductase 1 (Leishmania major, UniProt Q01782); test: Inhibition of Leishmania major pteridine reductase 1 using di-hydrobiopterine as substrate in presence of NADPH
T1 sequence (Q01782 whole entry): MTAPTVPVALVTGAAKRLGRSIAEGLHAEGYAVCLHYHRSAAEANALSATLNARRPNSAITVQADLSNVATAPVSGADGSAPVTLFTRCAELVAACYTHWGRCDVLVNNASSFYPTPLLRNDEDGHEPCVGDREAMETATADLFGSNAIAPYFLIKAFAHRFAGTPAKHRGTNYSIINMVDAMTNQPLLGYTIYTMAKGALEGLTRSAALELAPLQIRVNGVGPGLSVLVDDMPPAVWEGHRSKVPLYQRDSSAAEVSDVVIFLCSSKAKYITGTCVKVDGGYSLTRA
In short: (§1)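 Photometric PTR1 assay with NADPH and dihydrobiopterin substrate. H₄B formation is coupled non-enzymatically to cytochrome c reduction, read as signal increase at 550 nm.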

[1] = Inhibition of N-terminal His-tagged Trypanosoma brucei pteridine reductase 1 using di-hydrobiopterine as substrate measured at 1 min interval for 50 mins in presence of NADPH; in short: as §1
Trypanosoma brucei [2] = test: Inhibition of N-terminal His-tagged Trypanosoma brucei pteridine reductase 1 at 50 uM using di-hydrobiopterine as substrate measured at 1 min interval for 50 mins in presence of NADPH relative to control; in short: as §1
[3] = biological target: T2, Pteridine reductase 1 (Leishmania major) (UniProt Q01782); test: Inhibition of Leishmania major pteridine reductase 1 at 50 uM using di-hydrobiopterine as substrate in presence of NADPH relative to control; in short: as §1
T2 sequence (whole entry): T1 sequence (Q01782 whole entry)

Trypanosoma brucei [4] = test: Growth inhibition of Trypanosoma brucei bloodstream forms at 10 uM measured after 72 hrs by resazurin-based fluorescence assay relative to control; assay type: organism-based; conditions: Trypanosoma brucei, read-out: GI
[5] = biological target: Voltage-gated inwardly rectifying potassium channel KCNH2 (Homo sapiens, UniProt Q12809); test: Displacement of Tracer Red from human ERG by fluorescence polarization assay
Chain of Voltage-gated inwardly rectifying potassium channel KCNH2 (Q12809 whole entry): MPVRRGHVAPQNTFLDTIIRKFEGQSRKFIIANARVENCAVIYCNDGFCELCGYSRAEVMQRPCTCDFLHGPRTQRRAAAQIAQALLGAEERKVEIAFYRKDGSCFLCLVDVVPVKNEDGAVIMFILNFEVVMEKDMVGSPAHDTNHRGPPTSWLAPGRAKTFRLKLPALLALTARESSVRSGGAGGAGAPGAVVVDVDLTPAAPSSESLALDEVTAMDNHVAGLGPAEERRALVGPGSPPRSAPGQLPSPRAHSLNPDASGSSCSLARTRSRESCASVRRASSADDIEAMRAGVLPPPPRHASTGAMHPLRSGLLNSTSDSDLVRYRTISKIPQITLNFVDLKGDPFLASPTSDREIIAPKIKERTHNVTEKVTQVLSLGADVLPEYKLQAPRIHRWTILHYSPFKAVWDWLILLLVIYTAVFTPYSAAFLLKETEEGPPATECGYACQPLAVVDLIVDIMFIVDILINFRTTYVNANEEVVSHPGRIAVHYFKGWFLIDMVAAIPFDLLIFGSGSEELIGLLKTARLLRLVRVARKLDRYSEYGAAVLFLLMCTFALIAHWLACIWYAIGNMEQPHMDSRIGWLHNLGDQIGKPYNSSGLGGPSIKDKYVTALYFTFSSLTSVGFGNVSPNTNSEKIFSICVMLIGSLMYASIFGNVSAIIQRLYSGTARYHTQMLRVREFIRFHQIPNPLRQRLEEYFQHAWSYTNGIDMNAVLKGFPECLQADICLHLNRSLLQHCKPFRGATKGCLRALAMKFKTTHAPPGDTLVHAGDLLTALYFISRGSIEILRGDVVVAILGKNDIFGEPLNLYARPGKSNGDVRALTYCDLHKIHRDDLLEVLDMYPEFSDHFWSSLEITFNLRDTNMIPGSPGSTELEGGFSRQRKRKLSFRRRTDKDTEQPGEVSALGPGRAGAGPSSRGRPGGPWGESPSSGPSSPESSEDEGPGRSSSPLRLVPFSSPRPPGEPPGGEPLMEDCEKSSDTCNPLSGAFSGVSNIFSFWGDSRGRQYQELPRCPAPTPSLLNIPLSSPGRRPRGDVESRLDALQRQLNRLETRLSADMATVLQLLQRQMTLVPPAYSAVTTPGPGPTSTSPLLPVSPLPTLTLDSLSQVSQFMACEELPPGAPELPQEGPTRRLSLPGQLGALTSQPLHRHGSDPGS

Cytochrome P450 1A2 = biological target: T3, Cytochrome P450 1A2 (Homo sapiens, UniProt P05177); test: Inhibition of human CYP1A2 expressed in baculovirus infected insect cells using beetle D-luciferin as substrate preincubated for 30 mins followed by NADPH addition and measured after 30 mins by CYP450-Glo assay
T3 sequence (P05177 whole entry): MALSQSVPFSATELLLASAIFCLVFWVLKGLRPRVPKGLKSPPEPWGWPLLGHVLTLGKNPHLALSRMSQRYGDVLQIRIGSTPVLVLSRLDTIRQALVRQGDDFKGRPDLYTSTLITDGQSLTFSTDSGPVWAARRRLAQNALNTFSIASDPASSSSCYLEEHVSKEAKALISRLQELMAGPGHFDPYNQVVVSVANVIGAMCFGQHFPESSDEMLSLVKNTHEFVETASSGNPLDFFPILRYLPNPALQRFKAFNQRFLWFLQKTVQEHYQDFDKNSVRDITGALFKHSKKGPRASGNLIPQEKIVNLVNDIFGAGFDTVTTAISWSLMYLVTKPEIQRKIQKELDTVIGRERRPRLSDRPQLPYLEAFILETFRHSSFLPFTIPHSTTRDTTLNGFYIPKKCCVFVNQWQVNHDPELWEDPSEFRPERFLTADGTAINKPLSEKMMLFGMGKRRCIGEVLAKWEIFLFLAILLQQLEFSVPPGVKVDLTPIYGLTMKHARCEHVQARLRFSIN

Cytochrome P450 2C9 = Cytochrome P450 2C9 (Homo sapiens, UniProt P11712); test: Inhibition of human CYP2C9 expressed in baculovirus infected insect cells using beetle D-luciferin as substrate preincubated for 30 mins followed by NADPH addition and measured after 30 mins by CYP450-Glo assay
Chain of Cytochrome P450 2C9 (P11712 whole entry): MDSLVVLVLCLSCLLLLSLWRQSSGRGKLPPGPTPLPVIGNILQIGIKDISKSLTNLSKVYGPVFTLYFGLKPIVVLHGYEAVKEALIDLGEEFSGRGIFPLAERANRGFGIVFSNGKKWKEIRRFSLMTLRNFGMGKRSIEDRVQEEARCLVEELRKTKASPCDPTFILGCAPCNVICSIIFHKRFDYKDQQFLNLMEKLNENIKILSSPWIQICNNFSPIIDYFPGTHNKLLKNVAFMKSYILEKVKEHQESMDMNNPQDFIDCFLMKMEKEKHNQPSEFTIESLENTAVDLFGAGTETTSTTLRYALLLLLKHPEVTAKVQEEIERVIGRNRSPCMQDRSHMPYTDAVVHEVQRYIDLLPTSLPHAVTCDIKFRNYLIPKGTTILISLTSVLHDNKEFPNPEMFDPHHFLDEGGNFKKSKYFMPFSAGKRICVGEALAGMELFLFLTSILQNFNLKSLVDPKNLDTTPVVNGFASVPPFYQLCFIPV

Cytochrome P450 2C19 = Cytochrome P450 2C19 (Homo sapiens, UniProt P33261); test: Inhibition of human CYP2C19 expressed in baculovirus infected insect cells using beetle D-luciferin as substrate preincubated for 30 mins followed by NADPH addition and measured after 30 mins by CYP450-Glo assay
Chain of Cytochrome P450 2C19 (P33261 whole entry): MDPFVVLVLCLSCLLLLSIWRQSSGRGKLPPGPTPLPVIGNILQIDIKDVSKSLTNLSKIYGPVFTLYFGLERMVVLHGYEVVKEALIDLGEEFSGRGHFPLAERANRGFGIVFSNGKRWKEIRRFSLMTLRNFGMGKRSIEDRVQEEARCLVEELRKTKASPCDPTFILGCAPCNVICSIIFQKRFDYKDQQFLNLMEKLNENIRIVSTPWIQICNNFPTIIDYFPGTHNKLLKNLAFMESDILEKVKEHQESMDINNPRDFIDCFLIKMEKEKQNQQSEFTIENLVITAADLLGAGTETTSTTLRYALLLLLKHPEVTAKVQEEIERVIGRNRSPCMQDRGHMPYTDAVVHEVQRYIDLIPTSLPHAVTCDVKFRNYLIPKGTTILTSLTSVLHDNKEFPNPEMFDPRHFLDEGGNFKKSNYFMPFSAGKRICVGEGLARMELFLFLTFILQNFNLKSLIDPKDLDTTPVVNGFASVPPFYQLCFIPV

Cytochrome P450 2D6 = Cytochrome P450 2D6 (Homo sapiens, UniProt P10635); test: Inhibition of human CYP2D6 expressed in baculovirus infected insect cells using beetle D-luciferin as substrate preincubated for 30 mins followed by NADPH addition and measured after 30 mins by CYP450-Glo assay
Chain of Cytochrome P450 2D6 (P10635 whole entry): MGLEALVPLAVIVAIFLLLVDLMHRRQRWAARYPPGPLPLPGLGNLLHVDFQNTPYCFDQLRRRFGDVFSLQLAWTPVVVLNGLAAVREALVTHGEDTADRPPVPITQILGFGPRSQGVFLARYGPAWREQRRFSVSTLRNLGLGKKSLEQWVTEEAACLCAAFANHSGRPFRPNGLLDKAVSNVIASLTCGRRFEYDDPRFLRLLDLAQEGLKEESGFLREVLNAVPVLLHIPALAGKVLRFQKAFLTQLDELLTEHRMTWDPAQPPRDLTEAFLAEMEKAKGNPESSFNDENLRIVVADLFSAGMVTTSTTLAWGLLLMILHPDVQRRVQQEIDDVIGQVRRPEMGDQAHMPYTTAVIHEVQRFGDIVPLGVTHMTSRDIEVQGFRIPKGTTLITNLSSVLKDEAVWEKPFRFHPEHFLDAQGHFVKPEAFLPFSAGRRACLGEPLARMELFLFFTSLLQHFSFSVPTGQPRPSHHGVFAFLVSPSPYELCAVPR

Cytochrome P450 3A4 = Cytochrome P450 3A4 (Homo sapiens, UniProt P08684); test: Inhibition of human CYP3A4 expressed in baculovirus infected insect cells using beetle D-luciferin as substrate preincubated for 30 mins followed by NADPH addition and measured after 30 mins by CYP450-Glo assay
Chain of Cytochrome P450 3A4 (P08684 whole entry): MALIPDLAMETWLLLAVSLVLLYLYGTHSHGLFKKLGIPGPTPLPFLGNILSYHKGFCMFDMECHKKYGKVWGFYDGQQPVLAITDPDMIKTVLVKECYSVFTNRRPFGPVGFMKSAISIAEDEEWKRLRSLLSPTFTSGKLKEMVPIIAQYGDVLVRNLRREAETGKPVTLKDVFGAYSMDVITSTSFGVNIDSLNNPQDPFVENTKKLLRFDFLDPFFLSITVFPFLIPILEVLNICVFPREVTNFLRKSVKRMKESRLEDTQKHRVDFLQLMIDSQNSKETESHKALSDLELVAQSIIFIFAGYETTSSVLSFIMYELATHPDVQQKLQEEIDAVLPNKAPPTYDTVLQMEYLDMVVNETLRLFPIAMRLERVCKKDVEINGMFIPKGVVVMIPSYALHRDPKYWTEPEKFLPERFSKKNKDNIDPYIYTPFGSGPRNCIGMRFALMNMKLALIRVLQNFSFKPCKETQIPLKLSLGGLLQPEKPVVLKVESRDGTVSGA

[6] = Cytotoxicity against human A549 cells after 48 hrs by Celltiter-glo assay; assay type: cell-based
[7] = Cytotoxicity against human THP1 cells after 72 hrs by MTT assay; assay type: cell-based, THP-1; conditions: read-out: NOAEL
[8] = Cytotoxicity against human U2OS cells assessed as reduction in cell number; assay type: cell-based
[9] = Mitochondrial toxicity in human 786-O cells measured after 6 hrs by MitoTracker Red chloromethyl-X-rosamine based assay; assay type: cell-based, 786-0
[10] = Selectivity ratio of IC50 for Leishmania major pteridine reductase 1 to IC50 for N-terminal His-tagged Trypanosoma brucei pteridine reductase 1

Row | SMILES | growth inhibition (GI) (Trypanosoma cruzi) | growth inhibition (GI) (Leishmania infantum) | IC50 (Pteridine reductase 1) | IC50 [1] | inhibition (Trypanosoma brucei [2]) | inhibition [3] | inhibition at 10 µM (Trypanosoma brucei [4]) | IC50 [5] | IC50 (Cytochrome P450 1A2) | IC50 (Cytochrome P450 2C9) | IC50 (Cytochrome P450 2C19) | IC50 (Cytochrome P450 2D6) | IC50 (Cytochrome P450 3A4) | GI50 at 48 h [6] | MNTC at 72 h [7] | GI50 [8] | IC50 at 6 h [9] | Ratio IC50 [10] | inhibition at 50 µM (Trypanosoma cruzi) | IC50 (Pteridine reductase 1; read-out: IC50)
1 | Nc1nc2ccc(OCc3ccccc3)cc2s1 | Non-Toxic | Non-Toxic | Not Active | 13.4 µM | > 60% | inactive | 28% | < 10 µM | < 10 µM | > 25 µM | > 25 µM | < 10 µM | 10 to 25 µM | > 25 µM | > 25 µM | > 25 µM | > 25 µM | 2 to 100 | – | –
2 | Nc1nc2ccc(C(=O)NCc3ccccc3[N+](=O)[O-])cc2s1 | – | Non-Toxic | – | 6.46 µM | > 60% | > 60% | 18% | > 25 µM | > 25 µM | > 25 µM | > 25 µM | > 25 µM | < 10 µM | > 25 µM | > 25 µM | > 25 µM | < 10 µM | 2 to 100 | 19% | 3.51 µM
3 | Nc1nc2c(C(=O)NCc3ccccc3)cc(O)c(O)c2s1 | – | Non-Toxic | – | 30.9 µM | > 60% | > 60% | 15% | > 25 µM | > 25 µM | > 25 µM | > 25 µM | < 10 µM | < 10 µM | 10 to 25 µM | > 25 µM | > 25 µM | 10 to 25 µM | 2 to 100 | 5.85% | 30.1 µM
4 | Nc1nc2ccc(C(=O)NCc3ccccc3N)cc2s1 | – | Non-Toxic | – | 13.9 µM | > 60% | > 60% | 8% | > 25 µM | > 25 µM | > 25 µM | > 25 µM | 10 to 25 µM | 10 to 25 µM | > 25 µM | > 25 µM | > 25 µM | > 25 µM | 2 to 100 | 6.1% | 64.7 µM
5 | CS(=O)(=O)c1ccc2nc(N)sc2c1 | – | Non-Toxic | – | 34.2 µM | > 60% | > 60% | 17% | > 25 µM | > 25 µM | > 25 µM | > 25 µM | > 25 µM | > 25 µM | > 25 µM | > 25 µM | > 25 µM | > 25 µM | 2 to 100 | 17.4% | 32.9 µM
6 | N#Cc1ccc(CNC(=O)c2ccc3nc(N)sc3c2)cc1 | Non-Toxic | Non-Toxic | – | 42.9 µM | > 60% | > 60% | 8% | > 25 µM | > 25 µM | > 25 µM | > 25 µM | > 25 µM | > 25 µM | > 25 µM | > 25 µM | > 25 µM | > 25 µM | 2 to 100 | – | 73.3 µM
7 | COC(=O)c1ccc(COc2ccc3nc(N)sc3c2)cc1 | – | Non-Toxic | – | 1.7 µM | > 60% | > 60% | 22% | 10 to 25 µM | > 25 µM | > 25 µM | < 10 µM | > 25 µM | 10 to 25 µM | > 25 µM | 10 to 25 µM | > 25 µM | > 25 µM | 2 to 100 | 8.79% | 66.6 µM
